Activity calls are given as the source filed them.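 Rule for the calls, unless noted: active = viability at or below 30% in both replicate assays; inconclusive = viability at or below 30% in just one of the two assays; inactive = the rest.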 Peptide text beside a SMILES is read from it. * marks the point of attachment. Boc = CC(C)(C)OC(=O)*
Legend:
[1] = SK-BR-3 cell growth inhibitors, pilot screen, 24 h, human (AID 572;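 active = viability at or below 10% of carrier control in both of two separate runs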;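 note: compound exposure lasted between 18 and 24 h rather than exactly 24 h; 100% = carrier-treated control wells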); conditions: SK-BR-3 viability, CellTiter-Glo luminescence, at 10 µM, stronger effect = lower value
[2] = HUVEC growth inhibition – cell-based, human, primary screen (AID 575); conditions: HUVEC proliferation, CellTiter-Glo luminescence, 72 h; at 10 µM; stronger effect = lower value;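 note: 100% = median of untreated cell wells with 0.1% DMSO on each plate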
Summary of the method: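 Test system – primary HUVEC, no more than 12 passages · Dosing – one dose, 10 µM final, 0.1% DMSO · Times – 72 h treatment at 37 °C · Measured by – ATP-based CellTiter-Glo luminescent read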

[3] = growth inhibitors of H69AR lung tumor, primary screen, human, duplicate replicates (AID 580;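 active = viability at or under a set limit in both replicates, limit being median viability minus 3 SD, cut at about 48% in these data, passing the limit was not always enough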;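 note: 100% = mean luminescence of untreated wells and 0% = no signal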); conditions: H69AR lung tumor cells viability, ATP luminescence, 72 h; at 10 µM; stronger effect = lower value
[4] = reversal of MRP1-mediated doxorubicin resistance, pilot screen, H69AR cells, doxorubicin co-treatment (AID 601;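 active = viability loss from added drug above about 55%, and viability with drug at most 40%, in both replicates, limit read from the data, passing the limit was not always enough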); conditions: CellTiter-Glo, 72 h, at 10 µM; for differential viability (reversal): stronger effect = higher value
[5] = 384-well plate pilot, post-Golgi transport modulator project, inhibition of yeast transport mutant growth (AID 636; in the data active = inhibition above about 31%); conditions: absorbance 615 nm, about 18 h, stronger effect = higher value
[6] = growth suppression of yeast trafficking mutant, preliminary HTS, modulators of trafficking downstream of Golgi apparatus project, 1536-format plate, OD 615 nm (AID 637; in the data active = inhibition above about 30%); conditions: yeast transport mutant growth, absorbance 615 nm, 18 h; stronger effect = higher value
[7] = H69AR cells + 2 uM doxorubicin, measured here: viability with 2 uM doxorubicin, stronger effect = lower value
[8] = H69AR cells, compound alone cytotoxicity

Row | Structure (SMILES) | viability [1] | viability [2] | viability [3] | differential viability (reversal) ([4]; H69AR cells + 2 uM doxorubicin) | viability [4, 7] [%] | viability [4, 8] [%] | inhibition [5] | inhibition [6]
1 | CCC(C)C(NC(=O)OC(C)(C)C)C(=O)NC(CC(C)C)C(N)=O (stereo not drawn) (Boc-Ile-Leu-NH2; configuration not given here) | 109% (inactive) | 114% (inactive) | 98.9% (inactive) | 9.78% (inactive) | 89.1 | 98.9 | -2.73% (inactive) | -1.8% (inactive)
2 | CCOC(=O)n1c(=O)oc2cc(S(=O)(=O)N3CCCCC3)ccc21 | 97% (inactive) | 112% (inactive) | 90.2% (inactive) | -0.62% (inactive) | 90.8 | 90.2 | -4.27% (inactive) | -2.91% (inactive)
3 | CCOC(=O)C1CCN(CC(=O)c2c(C)[nH]c3ccccc23)CC1 | 100% (inactive) | 112% (inactive) | 92.6% (inactive) | 0.74% (inactive) | 91.9 | 92.6 | -0.67% (inactive) | -2.73% (inactive)
4 | COc1ccccc1-n1c(SCC(=O)NC(C)(C)C)nnc1-c1ccco1 | 82% (inactive) | 104% (inactive) | 96.1% (inactive) | -15.2% (inactive) | 111 | 96.1 | -4.79% (inactive) | -3.45% (inactive)
5 | COc1cc2c(cc1OC)CN(C(=O)COc1ccc(C)c(C)c1)CC2 | 94% (inactive) | 91.4% (inactive) | 83.9% (inactive) | -5.58% (inactive) | 89.5 | 83.9 | -7.95% (inactive) | 1.29% (inactive)
6 | COC(=O)c1cc(S(=O)(=O)N2CCOCC2)c(N2CCOCC2)cc1N1CCOCC1 | 124% (inactive) | 102% (inactive) | 85.5% (inactive) | 13.4% (inactive) | 72.1 | 85.5 | -0.14% (inactive) | -2.91% (inactive)
7 | COc1ccc(S(=O)(=O)Nc2ccccc2SC)cc1C | 94% (inactive) | 87.8% (inactive) | 87% (inactive) | -8.52% (inactive) | 95.5 | 87 | -6.99% (inactive) | 0% (inactive)
